Calls of active or inactive are those of the source. No cut-off for these calls is given here.
How the values were obtained:
Measles morbillivirus [1] = test: Antiviral activity against wild type Measles virus Edmonston in Vero-CD150w cells by cytopathicity assay; type: functional, organism-based
Outline: (§1)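 Cells infected with MV Edmonston at MOI 0.2 pfu/cell in the presence of 2-fold compound dilutions, starting at 75–300 µM and ending at 0.3–1.2 µM. Two to four replicates per concentration; DMSO ≤0.1% with matched DMSO controls. Virus-induced cytopathicity was read at 96 h post-infection by nonradioactive proliferation assay. IC50 was taken from dose-response curves of replicate averages.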

Vero [2] = test: Cytotoxicity against Vero-CD150w cells; type: functional; conditions: Chlorocebus sabaeus
Outline: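 Uninfected cells were exposed to 2-fold compound dilutions from 600 µM down to 2.3 µM for 36 to 40 h. Remaining proliferation was then measured over 1 h by nonradioactive proliferation assay. CC50 comes from two independent replicates.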

Vero [3] = test: Selectivity index, CC50 for Vero-CD150w cells/IC50 for Measles virus Edmonston; type: functional
Outline: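 Ratio of CC50 to IC50. CC50: 2-fold dilutions from 600 µM, 36–40 h exposure, proliferation read-out, two independent replicates. IC50: suppression of cytopathicity at MOI 0.2 pfu/cell, 96 h, proliferation read-out, from dose-response curves of replicate averages.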

Measles morbillivirus [4] = test: Antiviral activity against Measles virus variant in Vero-CD150w cells by cytopathicity assay; type: functional, organism-based
Outline: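 MV variant carrying an F-protein point mutation at position 462. Cells infected at MOI 0.2 pfu/cell with 2-fold compound dilutions starting at 75–300 µM, in 2–4 replicates, with DMSO at most 0.1% and DMSO-matched controls. Cytopathicity quantified at 96 h post-infection by a nonradioactive proliferation assay. IC50 taken from dose-response curves of replicate averages.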

Measles morbillivirus [5] = test: Antiviral activity against wild type Measles virus Edmonston in Vero-CD150w cells at >75 uM by cytopathicity assay; type: functional, organism-based; outline: as §1
Measles morbillivirus [6] = test: Antiviral activity against wild type Measles virus Edmonston in Vero-CD150w cells upto 100 uM by cytopathicity assay; type: functional, organism-based; outline: as §1
[7] = Measles morbillivirus, Edmonston, Vero-CD150w, read-out: IC50

Structure (SMILES)	IC50 (Measles morbillivirus [1]; [7]) [µM]	CC50 (Vero [2]) [µM]	Selectivity index (Vero [3])	IC50 (Measles morbillivirus [4]) [µM]	Activity (Measles morbillivirus [5])	IC50 (Measles morbillivirus [1]; vero-cd150w)	Activity (Measles morbillivirus [6])
Nc1cc(C(=O)NCc2ccccc2)cc([N+](=O)[O-])c1	23						
O=C(Cc1ccccc1)Nc1ccc(O)c([N+](=O)[O-])c1	63	> 600	>10				
O=C(Cc1ccccc1)Nc1cc([N+](=O)[O-])cc([N+](=O)[O-])c1	30	> 600	>20	> 150			
O=C(Cc1ccccc1)Nc1cccc(O)c1	25	> 600	>24				
O=C(Cc1cccnc1)Nc1cccc([N+](=O)[O-])c1	> 75						
O=C(Cc1ccccc1)Nc1cc(C(=O)O)cc([N+](=O)[O-])c1	5	> 600	>120	> 150			
O=C(Cc1ccccc1I)Nc1cccc([N+](=O)[O-])c1	> 300						
Nc1ccc(NC(=O)Cc2ccccc2)cc1	135	> 600	>4				
O=[N+]([O-])c1ccc(O)c(NS(=O)(=O)Cc2ccccc2)c1	> 300						
O=C(Cc1ccccc1)Nc1cc(NO)cc([N+](=O)[O-])c1	6	325	54	> 75			
O=C(Cc1ccccc1F)Nc1cccc([N+](=O)[O-])c1					inactive		
Nc1ccc(NC(=O)COc2ccccc2)c(O)c1						Not Active	
O=C(Cc1ccc(F)cc1)Nc1cccc([N+](=O)[O-])c1	9						
Nc1cccc(NC(=O)Cc2ccccc2)c1	19	> 600	>32	> 150			
NC(=O)c1ccc(O)c(NC(=O)Cc2ccccc2)c1	127	> 600	>5				
O=C(Cc1ccc(I)cc1)Nc1cccc([N+](=O)[O-])c1	> 75						
Nc1cc(NC(=O)Cc2ccccc2)cc([N+](=O)[O-])c1	11	> 600	>55	> 150			
O=C(Cc1ccccc1)Nc1cc(CO)cc([N+](=O)[O-])c1	6	> 600	>100	> 150			
O=C(Cc1cccc(I)c1)Nc1cccc([N+](=O)[O-])c1	> 300						
O=C(Cc1ccncc1)Nc1cccc([N+](=O)[O-])c1	> 75						
O=C(COc1ccccc1)Nc1cc([N+](=O)[O-])ccc1O	> 100	600	<6				
COC(=O)c1cc(NC(=O)Cc2ccccc2)cc([N+](=O)[O-])c1	4	440	110	> 150			
COc1ccc(CC(=O)Nc2cc([N+](=O)[O-])ccc2O)cc1	> 100	600	<6				
NC(=O)c1cc(NC(=O)Cc2ccccc2)cc([N+](=O)[O-])c1	3.7	170	46	> 75			

Structure (SMILES)	IC50 (Measles morbillivirus [1]; [7]) [µM]	CC50 (Vero [2]) [µM]	Selectivity index (Vero [3])	IC50 (Measles morbillivirus [4]) [µM]	Activity (Measles morbillivirus [5])	IC50 (Measles morbillivirus [1]; vero-cd150w)	Activity (Measles morbillivirus [6])
O=C(Cc1ccccc1)Nc1ccc([N+](=O)[O-])cc1	16	550	34				
O=C(Cc1ccccc1)Nc1ccccc1C(=O)O	60	> 600	>10				
Nc1cc(N)cc(NC(=O)Cc2ccccc2)c1	> 100						
O=C(COc1ccccc1)Nc1ccc([N+](=O)[O-])cc1O	> 100	> 600					
Nc1cc(CO)cc(NC(=O)Cc2ccccc2)c1							inactive
Nc1ccc2oc(Cc3ccccc3)nc2c1	55	> 600	>10	> 150			
O=C(Cc1ccccc1)Nc1ccc(F)c([N+](=O)[O-])c1	> 100	450	<5				
O=C(Cc1cccc(F)c1)Nc1cccc([N+](=O)[O-])c1	47						
O=C(Cc1ccccc1)Nc1cc([N+](=O)[O-])ccc1O	47	450	10				
COc1cccc(CC(=O)Nc2cc([N+](=O)[O-])ccc2O)c1	> 100	> 600					
NC(=O)c1cc(N)cc(NC(=O)Cc2ccccc2)c1	18	> 600	>33				
O=C(Cc1ccccc1)Nc1ccccc1O	13	525	40	> 150			
Nc1ccc(NC(=O)Cc2ccccc2)c(O)c1	75	> 600	>8				
O=C(Cc1ccccc1)Nc1cc(C(F)(F)F)ccc1O	> 100	> 600					
O=C(Cc1ccccn1)Nc1cccc([N+](=O)[O-])c1	> 75						
NC(=O)c1ccc([N+](=O)[O-])cc1NC(=O)Cc1ccccc1	3	325	108	> 150			
COC(=O)c1ccc(O)c(NC(=O)Cc2ccccc2)c1	66	> 600	>9				
O=C(Cc1ccccc1)Nc1cccc([N+](=O)[O-])c1	8.5	> 600	>71				
O=C(Cc1ccccc1)Nc1cc([N+](=O)[O-])ccc1OC(=O)Cc1ccccc1	68	75	1				
Nc1ccc(CO)c(NC(=O)Cc2ccccc2)c1							inactive
O=C(Cc1ccccc1)Nc1ccc(F)cn1	109	> 600	>6				
N#Cc1cccc(NC(=O)Cc2ccccc2)c1	6.5	> 600	>92	> 150			
O=C(Cc1ccccc1)Nc1ccccc1[N+](=O)[O-]	> 100	> 600					
Nc1cc(NC(=O)Cc2ccccc2)cc(C(=O)O)c1	55	> 600	>11				
